For 12 molecules, MIC results are on record in ChEMBL document CHEMBL1144435, “Effects of positional and geometrical isomerism on the biological activity of some novel oxazolidinones” (2005).

The subject of assay [1] is Staphylococcus aureus. Nature of the assay: In vitro minimum inhibitory concentration of compound against Methicillin-resistant Staphylococcus aureus ATCC 33591.
Assay [2] relates to Enterococcus faecium. Nature of the assay: In vitro minimum inhibitory concentration against vancomycin-resistant Enterococcus faecium NCTC 12202. It is filed as functional. In short, it runs like this: (§1)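 Broth microdilution per NCCLS guidelines. Doubling dilutions from 32-1 µg/mL in Mueller Hinton medium. Final inoculum 1-5 × 10^5 cfu/mL. Plates incubated overnight in ambient air at 35 °C. Linezolid and streptomycin run as controls.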

For assay [3], the system named is Staphylococcus aureus. Nature of the assay: In vitro minimum inhibitory concentration of compound against Staphylococcus aureus ATCC 49951 (Smith). It is filed as functional. In short, it runs like this: as §1
The subject of assay [4] is Enterococcus faecalis. Nature of the assay: In vitro minimum inhibitory concentration against Enterococcus faecalis ATCC 29212. It is filed as functional. In short, it runs like this: as §1
Assay [5] has as its system Staphylococcus aureus. Nature of the assay: In vitro minimum inhibitory concentration of compound against Methicillin-sensitive Staphylococcus aureus ATCC 29213. The class given is functional. In short, it runs like this:
as §1

For assay [6], the system named is Enterococcus faecalis. Nature of the assay: In vitro minimum inhibitory concentration against vancomycin-resistant Enterococcus faecalis NCTC 12201. It is filed as functional. The method in brief: as §1
Assay [7] has as its system Mycolicibacterium smegmatis. Nature of the assay: In vitro minimum inhibitory concentration of compound against Mycobacterium smegmatis MTCC 006. It is filed as functional.

≈ marks a conversion by molar mass, not a printed value.

As usually defined, the MIC is the lowest concentration found to suppress growth. Low readings indicate a more susceptible organism, high ones a less susceptible organism. Consider `CC(=O)NC[C@H]1CN(c2ccc(/C=C(\C#N)n3nc4ccccc4n3)c(F)c2)C(=O)O1`, for which the minimal inhibitory concentration (MIC) was 16 µg/mL (≈ 38.1 µM) in assay [1]; 32 µg/mL (≈ 76.1 µM) in assay [2]; 16 µg/mL (≈ 38.1 µM) in assay [3]; 32 µg/mL (≈ 76.1 µM) in assay [4]; 8 µg/mL (≈ 19 µM) in assay [5]; 32 µg/mL (≈ 76.1 µM) in assay [6]. Moreover, the MIC in assay [7] is over 32 µg/mL.

On to `CC(=O)NC[C@H]1CN(c2ccc(/C=C(/C#N)n3nnc4ccccc43)cc2)C(=O)O1`, for which the minimum inhibitory concentration (MIC) in assay [1], in assay [2], in assay [3], in assay [4], in assay [5] and in assay [6] was over 32 µg/mL in each case. In addition, the minimal inhibitory concentration (MIC) in assay [7] was over 32 µg/mL.

On to `CC(=O)NC[C@H]1CN(c2ccc(/C=C(\C#N)c3nc4ccccc4n3C)cc2)C(=O)O1`, for which the MIC in assay [2], in assay [3], in assay [4], in assay [5], in assay [6] and in assay [7] was over 32 µg/mL each time.

Turning to `C/C(S)=N/C[C@H]1CN(c2ccc(/C=C(\C#N)n3nc4ccccc4n3)cc2)C(=O)O1`, the MIC in assay [1] amounted to 2 µg/mL (≈ 4.78 µM); in assay [2] it was 4 µg/mL (≈ 9.56 µM); in assay [3], 2 µg/mL (≈ 4.78 µM); in assay [4] it was 4 µg/mL (≈ 9.56 µM); in assay [5], 2 µg/mL (≈ 4.78 µM); in assay [6], 4 µg/mL (≈ 9.56 µM). For the same molecule, the MIC in assay [7] is over 32 µg/mL.

As to `CC(=O)NC[C@H]1CN(c2ccc(/C=C(\C#N)n3cnc4ccccc43)cc2)C(=O)O1`, the MIC came to 16 µg/mL (≈ 39.9 µM) in assay [1]; 32 µg/mL (≈ 79.7 µM) in assay [2]; 16 µg/mL (≈ 39.9 µM) in assay [3]; 32 µg/mL (≈ 79.7 µM) in assay [4]; 16 µg/mL (≈ 39.9 µM) in assay [5]; 32 µg/mL (≈ 79.7 µM) in assay [6]. This molecule showed an MIC in assay [7] of over 32 µg/mL.

With `CC(=O)NC[C@H]1CN(c2ccc(/C=C(\C#N)n3nc4ccccc4n3)cc2)C(=O)O1`, the MIC in assay [1], in assay [2], in assay [3], in assay [4], in assay [5] and in assay [6] was 8 µg/mL (≈ 19.9 µM) in each case. The same molecule yielded an MIC in assay [7] of over 32 µg/mL.

As for `CC(=O)NC[C@H]1CN(c2ccc(/C=C(\C#N)c3nc4ccccc4s3)cc2)C(=O)O1`, the MIC in assay [2], in assay [3], in assay [4], in assay [5], in assay [6] and in assay [7] was over 32 µg/mL each time.

Consider `CC(=O)NC[C@H]1CN(c2ccc(/C=C(\C#N)c3nc4ccccc4o3)cc2)C(=O)O1`, for which the MIC in assay [2], in assay [3], in assay [4], in assay [5], in assay [6] and in assay [7] was over 32 µg/mL each time.

Turning to `CC(=O)NC[C@H]1CN(c2ccc(/C=C(\C#N)n3nnc4ccccc43)cc2)C(=O)O1`, the MIC in assay [1] stood at 16 µg/mL (≈ 39.8 µM); in assay [2], 32 µg/mL (≈ 79.5 µM); in assay [3] it was 16 µg/mL (≈ 39.8 µM); in assay [4] it was 32 µg/mL (≈ 79.5 µM); in assay [5] it was 16 µg/mL (≈ 39.8 µM); in assay [6], 32 µg/mL (≈ 79.5 µM). Further, the MIC in assay [7] is over 32 µg/mL.

Regarding `CC(=O)NC[C@H]1CN(c2ccc(/C=C(\C#N)c3nc4ccccc4[nH]3)cc2)C(=O)O1`, the MIC in assay [2], in assay [3], in assay [4], in assay [5], in assay [6] and in assay [7] was over 32 µg/mL each time.

`CC(=O)NC[C@H]1CN(c2ccc(N3CCOCC3)c(F)c2)C(=O)O1` [LINEZOLID]: the MIC in assay [2] and in assay [7] was 2 µg/mL (≈ 5.93 µM) throughout.

Consider `CN[C@@H]1[C@H](O[C@H]2[C@H](O[C@H]3[C@H](O)[C@@H](O)[C@H](N=C(N)N)[C@@H](O)[C@@H]3N=C(N)N)O[C@@H](C)[C@]2(O)C=O)O[C@@H](CO)[C@H](O)[C@H]1O` [STREPTOMYCIN], for which the MIC in assay [1] is over 32 µg/mL; in assay [2] it was 32 µg/mL (≈ 55 µM); in assay [3] it was 2 µg/mL (≈ 3.44 µM); in assay [4], over 32 µg/mL; in assay [5] it was 4 µg/mL (≈ 6.88 µM); in assay [6], over 32 µg/mL. This molecule came in with a minimal inhibitory concentration (MIC) in assay [7] of 0.5 µg/mL (≈ 0.86 µM).
